ChEMBL document CHEMBL1128742, “Novel thiazole derivatives as inhibitors of superoxide production by human neutrophils: synthesis and structure-activity relationships” (J Med Chem, 1995)
pIC50: −log10 of the molar value.

Experiments:
[1] = organism: Homo sapiens; test: In vitro inhibitory activity against superoxide production from human neutrophils stimulated with f-MLP; NE indicates no effect; assay type: functional
How it was run: (§1)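 Neutrophils isolated from fresh venous blood of healthy adults by dextran sedimentation and Ficoll-paque gradient. Cells diluted in Hepes–Hanks, pH 7.4, then held at 1 × 10^6 cell/mL and preincubated 20 min at 37 °C with or without compound. Cytochalasin B (1 μg/mL final) added 10 min and ferricytochrome c (106 μM final) added 4 min before f-MLP stimulation. Reaction stopped with 1 mM N-ethylmaleimide, cells spun down, superoxide read as SOD-inhibitable absorbance at 550 nm.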

[2] = organism: Homo sapiens; test: In vitro inhibitory activity against superoxide production from human neutrophils stimulated with f-MLP; assay type: functional; how it was run: as §1
[3] = Solubility was measured by shaking with water and 1 equiv of NaOH; assay type: physicochemical; details: water with 1 equiv of NaOH
How it was run: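 Solubility: compound shaken with water plus 1 equiv NaOH; dissolved amount quantified by HPLC.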

[4] = organism: Homo sapiens; test: In vitro inhibitory activity against superoxide production from human neutrophils stimulated with f-MLP; act.= activation of superoxide production; assay type: functional; how it was run: as §1
[5] = organism: Homo sapiens; test: In vitro inhibitory activity against superoxide production from human neutrophils stimulated with f-MLP; NE= No effect; assay type: functional; how it was run: as §1
[6] = organism: Homo sapiens; test: In vitro inhibitory activity against superoxide production from human neutrophils stimulated with f-MLP; No effect; assay type: functional; how it was run: as §1
[7] = Solubility was measured by shaking with water; assay type: physicochemical
How it was run: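 Aqueous solubility: compound shaken with water; dissolved amount quantified by HPLC.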

SMILES | pIC50 [2] | further results
Cc1ccc(-c2nc(-c3ccc4c(c3)CCC(=O)N4)cs2)cc1C | – | IC50 [1]: Not Active
CCCOc1ccc(-c2nc(-c3ccc4c(c3)CCC(=O)N4)cs2)cc1OCCC | – | IC50 [1]: Not Active
O=C1CCc2cc(-c3csc(-c4ccc(C(=O)O)cc4)n3)ccc2N1 | – | IC50 [1]: Not Active
c1cncc(-c2csc(-c3cccnc3)n2)c1 | 6.00 | –
COc1ccc(C(O)c2nc(-c3ccc4c(c3)CCC(=O)N4)cs2)cc1OC (stereo not given) | – | IC50 [1]: Not Active
COc1ccc(-c2nc(-c3ccc4c(c3)CCC(=O)N4)cs2)cc1 | 5.05 | –
COc1ccc(/C=C/c2nc(-c3ccc4c(c3)CCC(=O)N4)cs2)cc1OC | 5.55 | –
COc1cc(OC)cc(-c2nc(-c3ccc4c(c3)CCC(=O)N4)cs2)c1 | – | IC50 [1]: Not Active
O=C1CCc2cc(-c3csc(-c4ccc([N+](=O)[O-])cc4)n3)ccc2N1 | – | IC50 [1]: Not Active
COc1cccc(-c2nc(-c3ccc4c(c3)CCC(=O)N4)cs2)c1OC | – | IC50 [4]: Active
COc1ccc(C(=O)c2nc(-c3ccc4c(c3)CCC(=O)N4)cs2)cc1OC | 6.00 | –
CCCCOc1ccc(-c2nc(-c3ccc4c(c3)CCC(=O)N4)cs2)cc1OC | – | IC50 [1]: Not Active
COc1cc(-c2nc(-c3ccc4c(c3)CCC(=O)N4)cs2)ccc1SC | 6.40 | –
CCCCCCCCCCOc1ccc(-c2nc(-c3ccc4c(c3)CCC(=O)N4)cs2)cc1OCCCCCCCCCC | – | IC50 [5]: Not Active
CCOc1ccc(-c2nc(-c3ccc(C(=O)O)o3)cs2)cc1OCC | 7.70 | solubility [3]: 23 mg/mL
O=C1CCc2cc(-c3csc(-c4ccc5c(c4)OCCO5)n3)ccc2N1 | – | IC50 [1]: Not Active
CCCCOc1ccc(-c2nc(-c3ccc4c(c3)CCC(=O)N4)cs2)cc1OCCCC | – | IC50 [1]: Not Active
CCOc1ccc(-c2nc(-c3ccc4c(c3)CCC(=O)N4)cs2)cc1OCC | 7.10 | –
CC(=O)Oc1ccc(-c2nc(-c3ccc4c(c3)CCC(=O)N4)cs2)cc1OC(C)=O | – | IC50 [6]: Not Active
CCCOc1ccc(-c2nc(-c3ccc4c(c3)CCC(=O)N4)cs2)cc1OC | – | IC50 [1]: Not Active
COc1ccc(-c2nc(-c3ccc4c(c3)CCC(=O)N4)cs2)cc1OC | 6.52 | –
O=C1CCc2cc(-c3csc(-c4ccc(Cl)cc4)n3)ccc2N1 | – | IC50 [1]: Not Active
Nc1ccc(-c2csc(-c3cccnc3)n2)cc1 | 5.52 | –
COc1cc(-c2nc(-c3ccc4c(c3)CCC(=O)N4)cs2)ccc1S(C)(=O)=O | – | IC50 [1]: Not Active
CCOc1cc(-c2nc(-c3ccc4c(c3)CCC(=O)N4)cs2)ccc1OC | 7.05 | –
COc1ccc(-c2nc(-c3ccc4c(c3)CCC(=O)N4)cs2)c(OC)c1 | 5.52 | –
O=C1CCc2cc(-c3csc(-c4ccc(O)c(O)c4)n3)ccc2N1 | 6.00 | –
CCOc1ccc(-c2nc(-c3cccc(C(=O)O)n3)cs2)cc1OCC [TETOMILAST] | 7.15 | solubility [3]: 21 mg/mL

Now from value to molecule, other results behind:

pIC50 [2] | SMILES | further results
7.05 | CCCOc1cc(-c2nc(-c3ccc4c(c3)CCC(=O)N4)cs2)ccc1OC | –
< 5.00 | O=C1CCc2cc(-c3csc(-c4ccccc4)n3)ccc2N1 | –
< 5.00 | CCOc1ccc(-c2nc(-c3ccccc3C(=O)O)cs2)cc1OCC | solubility [3]: 21 mg/mL
8.30 | CCOc1ccc(-c2nc(-c3cccc(C(=O)O)c3)cs2)cc1OCC | solubility [3]: 23 mg/mL
6.10 | COc1cc(-c2nc(-c3ccc4c(c3)CCC(=O)N4)cs2)ccc1[S+](C)[O-] (stereo not given) | –
6.52 | CCCCOc1cc(-c2nc(-c3ccc4c(c3)CCC(=O)N4)cs2)ccc1OC | –
6.22 | CCOc1ccc(-c2nc(-c3ccc4c(c3)CCC(=O)N4)cs2)cc1OC | –
6.70 | CCOc1ccc(-c2nc(-c3ccc(C(=O)O)cc3)cs2)cc1OCC | solubility [3]: 23 mg/mL
6.00 | c1ccc(-c2csc(-c3cccnc3)n2)cc1 | –
7.10 | CCOc1ccc(-c2nc(-c3ccc(C(=O)O)s3)cs2)cc1OCC | solubility [3]: 23 mg/mL
< 5.00 | COc1ccc(-c2nc(-c3ccc4c(c3)CCC(=O)N4)co2)cc1OC | –
9.00 | CCOc1ccc(-c2nc(-c3cc(OC(C)=O)cc(OC(C)=O)c3)cs2)cc1OCC | solubility thermodynamic [7]: < 0.001 mg/mL
< 5.00 | COc1ccc(-c2nc(-c3ccc4c(c3)CCC(=O)N4)c[nH]2)cc1OC | –
5.00 | COc1ccc(Cc2nc(-c3ccc4c(c3)CCC(=O)N4)cs2)cc1OC | –
6.00 | O=C1CCc2cc(-c3csc(-c4cccnc4)n3)ccc2N1 | –
